# In ChEMBL document CHEMBL1143668, “Reversal of P-glycoprotein-mediated multidrug resistance by sipholane triterpenoids” (J Nat Prod, 2007):
# pIC50: −log10 of the molar value.
# What was measured:
# Format in all cases: functional, cell-based
# [1] = Cytotoxicity against KB-3-1 cells after 68 hrs by MTT assay; settings: Homo sapiens, KB 3-1, 68 h
# In short: (§1)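 Human epidermoid carcinoma KB-3-1 (parental) and sublines: KB/MRP1 (MRP1 cDNA-transfected), KB-CV60 (kept in 1 μg/mL cepharanthine + 60 ng/mL vincristine), KB-C2 (kept in 2 μg/mL colchicine). DMEM with 10% bovine serum, 37 °C, 5% CO₂. Seeded at 4×10^4 (KB-3-1), 5×10^4 (KB/MRP1) or 7.5×10^4 cells/mL (KB-CV60, KB-C2). Compound dilution series for 68 h, then MTT 4 h. Formazan dissolved in DMSO, A570. IC50 from survival curves by the Bliss method.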
# [2] = test system: KB; experiment: Cytotoxicity against KB cells expressing MRP1 after 68 hrs by MTT assay; settings: Homo sapiens; in short: as §1
# [3] = Cytotoxicity against KB-CV60 cells expressing MRP1 after 68 hrs by MTT assay; settings: Homo sapiens, KB-CV60, 68 h; in short: as §1
# [4] = Cytotoxicity against KB-C2 cells overexpressing P-gp after 68 hrs by MTT assay; settings: Homo sapiens, KB-C2, 68 h; in short: as §1
# [5] = test system: KB 3-1; experiment: Reversal of P-gp-mediated multidrug resistance to Cytotoxicity of colchicine against human KB-3-1 cells at 5 uM after 68 hrs by MTT assay; settings: KB 3-1, 68 h
# In short: (§2)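 KB-3-1 seeded at 4×10^4 cells/mL, KB-C2 at 7.5×10^4 cells/mL (KB-C2 kept in 2 μg/mL colchicine). MTT added for 4 h, DMSO solubilization, A570. IC50 by the Bliss method. Fold-resistance = IC50 / colchicine IC50 in KB-3-1. Mean ± SD, three independent experiments in triplicate.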
# [6] = Reversal of P-gp-mediated multidrug resistance to Cytotoxicity of colchicine against human KB-C2 cells at 5 uM after 68 hrs by MTT assay; settings: KB-C2, 68 h; in short: as §2
Structure (SMILES),pIC50 [1],pIC50 [2],pIC50 [3],pIC50 [4],pIC50 [5],pIC50 [6]
CC1(C)C(CC[C@@H]2[C@@]3(C)CC[C@@H](O)C(C)(C)O[C@@H]3CC[C@]2(C)O)C(C=O)=CCC2C1CC[C@@]2(C)O (stereo partly drawn),< 4.30,< 4.30,< 4.30,< 4.30,8.30,5.55
CC1(C)O[C@@H]2CC[C@](C)(O)[C@H](CC[C@@]34O[C@]3(C)[C@H](O)CC3C(CC[C@@]3(C)O)C4(C)C)[C@@]2(C)CC[C@H]1O (stereo partly drawn) [SIPHOLENOL I],< 4.30,< 4.30,< 4.30,< 4.30,8.07,5.54
CC1=CCC2C(CC[C@@]2(C)O)C(C)(C)C1CC[C@@H]1[C@@]2(C)CCC(=O)C(C)(C)O[C@@H]2CC[C@]1(C)O (stereo partly drawn) [SIPHOLENONE A],< 4.30,< 4.30,< 4.30,< 4.30,8.28,6.03
CC1=C(CC[C@@H]2[C@@]3(C)CC[C@@H](O)C(C)(C)O[C@@H]3CC[C@]2(C)O)[C@](C)(C/C=C/C(C)(C)O)[C@H](O)CC1 [SIPHONELLINOL C],< 4.30,< 4.30,< 4.30,< 4.30,8.11,5.83
CC1=CCC2C(CC[C@@]2(C)O)C(C)(C)C1CC[C@@H]1[C@@]2(C)CC[C@@H](O)C(C)(C)O[C@@H]2CC[C@]1(C)O (stereo partly drawn) [SIPHOLENOL A],< 4.30,< 4.30,< 4.30,< 4.30,8.30,6.68
CC1(C)O[C@@H]2CC[C@](C)(O)[C@H](CCC3C(CO)=CCC4C(CC[C@@]4(C)O)C3(C)C)[C@@]2(C)CCC1=O (stereo partly drawn),< 4.30,< 4.30,< 4.30,< 4.30,8.20,5.22
CC1(C)O[C@@H]2CC[C@](C)(O)[C@H](CCC3C(C=O)=CCC4C(CC[C@@]4(C)O)C3(C)C)[C@@]2(C)CCC1=O (stereo partly drawn),< 4.30,< 4.30,< 4.30,< 4.30,8.25,5.20
CC1(C)C(CC[C@@H]2[C@@]3(C)CC[C@@H](O)C(C)(C)O[C@@H]3CC[C@]2(C)O)C(CO)=CCC2C1CC[C@@]2(C)O (stereo partly drawn) [28-HYDROXYSIPHOLENOL A],< 4.30,< 4.30,< 4.30,< 4.30,8.23,5.29
